This passage reports IC50, Activity and Ratio IC50 results from ChEMBL document CHEMBL5512684 (J Med Chem, 2024).

Peptide text beside a SMILES is read from it. Where only a bound is given, the exact number is not on record here.

The target of assay [1] is T1, Neuronal acetylcholine receptor subunit alpha-7 (Homo sapiens, UniProt P36544). Put plainly: Antagonist activity at human alpha7 nAChR expressed in Xenopus laevis oocytes assessed as inhibition of Ach-induced response at -70 mV holding potential measured after 5 mins by two electrode voltage-clamp electrophysiology method. It is filed as cell-based, Oocyte. An outline of the steps: (§1)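 TEVC at −70 mV after 1–4 days, perfusion ~3 mL/min, saline pH 7.4 with BSA. ACh 3 mM for α10, 100 μM for α7. α7 pulses 500 ms, α10 1 s, every 60 s. Peptide perfused up to 1 μM, static 5-min bath above.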
T1 sequence (P36544 whole entry, the tested form may be a part): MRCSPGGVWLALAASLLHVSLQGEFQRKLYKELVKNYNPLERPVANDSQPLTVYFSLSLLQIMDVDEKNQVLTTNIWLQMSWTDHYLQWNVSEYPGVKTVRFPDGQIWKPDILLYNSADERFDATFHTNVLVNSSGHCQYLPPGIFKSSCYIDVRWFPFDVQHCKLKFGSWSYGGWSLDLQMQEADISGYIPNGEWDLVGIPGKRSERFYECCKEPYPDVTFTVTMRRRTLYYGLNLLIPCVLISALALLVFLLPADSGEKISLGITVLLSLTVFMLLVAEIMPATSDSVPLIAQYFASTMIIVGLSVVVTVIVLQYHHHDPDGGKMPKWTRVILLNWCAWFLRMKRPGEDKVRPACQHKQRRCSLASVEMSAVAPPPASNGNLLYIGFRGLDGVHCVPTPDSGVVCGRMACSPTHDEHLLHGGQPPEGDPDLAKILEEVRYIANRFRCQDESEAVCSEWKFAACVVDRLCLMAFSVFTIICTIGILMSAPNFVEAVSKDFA
A general note: Two-electrode voltage clamp is typically applied to oocytes expressing channels or transporters.

Assay [2] concerns the target Neuronal acetylcholine receptor; alpha9/alpha10 (Homo sapiens, UniProt Q9GZZ6+Q9UGM1). Put plainly: Antagonist activity at human alpha9alpha10 nAChR expressed in Xenopus laevis oocytes assessed as inhibition of Ach-induced response at -70 mV holding potential measured after 5 mins by two electrode voltage-clamp electrophysiology method. The class given is cell-based, Oocyte.

For assay [3], the target named is Neuronal acetylcholine receptor; alpha3/beta2 (Homo sapiens, UniProt P17787+P32297). As to the kind of experiment: Antagonist activity at human alpha3beta2 nAChR expressed in Xenopus laevis oocytes assessed as inhibition of Ach-induced response at -70 mV holding potential measured after 5 mins by two electrode voltage-clamp electrophysiology method. It is filed as cell-based, Oocyte. An outline of the steps: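 Oocytes expressing human α3β2 nAChRs were clamped at −70 mV by TEVC 1–4 days after cRNA injection and gravity-perfused with HEPES-buffered saline, pH 7.4. ACh was pulsed every 60 s until responses were stable. Peptide was perfused up to 1 μM, or given as a 5-min static bath above 1 μM. Responses were normalized to control ACh responses.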
Chain of Neuronal acetylcholine receptor; alpha3/beta2 (P17787 whole entry, the tested form may be a part): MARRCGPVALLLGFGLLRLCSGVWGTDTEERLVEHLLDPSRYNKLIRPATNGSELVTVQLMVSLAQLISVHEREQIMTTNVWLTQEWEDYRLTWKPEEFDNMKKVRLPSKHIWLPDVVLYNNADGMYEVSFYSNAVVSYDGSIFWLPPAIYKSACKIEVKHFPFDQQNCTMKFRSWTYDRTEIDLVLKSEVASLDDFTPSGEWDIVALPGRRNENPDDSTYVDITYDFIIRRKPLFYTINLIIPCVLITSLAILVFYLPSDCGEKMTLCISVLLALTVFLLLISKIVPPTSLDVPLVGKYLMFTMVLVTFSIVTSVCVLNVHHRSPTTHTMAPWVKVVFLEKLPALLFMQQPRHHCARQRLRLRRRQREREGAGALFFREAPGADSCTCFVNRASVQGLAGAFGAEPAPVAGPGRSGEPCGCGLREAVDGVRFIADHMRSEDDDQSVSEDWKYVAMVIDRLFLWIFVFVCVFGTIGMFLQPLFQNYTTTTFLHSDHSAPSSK
Chain of Neuronal acetylcholine receptor; alpha3/beta2 (P32297 whole entry, the tested form may be a part): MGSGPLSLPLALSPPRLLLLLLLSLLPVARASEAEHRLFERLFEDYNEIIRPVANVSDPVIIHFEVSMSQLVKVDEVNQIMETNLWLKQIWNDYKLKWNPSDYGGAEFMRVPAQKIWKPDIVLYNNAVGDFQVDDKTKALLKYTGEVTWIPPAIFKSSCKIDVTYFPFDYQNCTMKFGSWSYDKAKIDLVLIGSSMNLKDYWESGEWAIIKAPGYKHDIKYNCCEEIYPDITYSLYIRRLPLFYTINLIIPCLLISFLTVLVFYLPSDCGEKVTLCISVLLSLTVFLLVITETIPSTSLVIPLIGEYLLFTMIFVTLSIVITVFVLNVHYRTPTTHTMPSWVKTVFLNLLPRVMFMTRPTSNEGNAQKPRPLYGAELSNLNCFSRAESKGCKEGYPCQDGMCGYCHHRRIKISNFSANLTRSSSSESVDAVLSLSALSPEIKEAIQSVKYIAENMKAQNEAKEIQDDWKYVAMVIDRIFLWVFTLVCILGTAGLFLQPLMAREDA

Assay [4] addresses T2, Neuronal acetylcholine receptor subunit alpha-9 (Homo sapiens, UniProt Q9UGM1). As to the kind of experiment: Antagonist activity at human alpha9 nAChR expressed in Xenopus laevis oocytes assessed as inhibition of Ach-induced response at -70 mV holding potential measured after 5 mins by two electrode voltage-clamp electrophysiology method. The class given is cell-based, Oocyte. The method in brief:
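Human α9 or α9α10 cRNA in stage IV–V oocytes kept at 16 °C; α9-only oocytes incubated with 5 mM choline. TEVC at −70 mV, 1–4 days post-injection. 1 s pulses of 100 μM ACh every 60 s until responses were stable. Peptide perfused (≤1 μM) and responses normalized to the mean of three control responses. Above 1 μM, 5-min static bath normalized to a 5-min control-saline bath.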

The target in assay [5] is T3, Neuronal acetylcholine receptor subunit alpha-10 (Homo sapiens, UniProt Q9GZZ6). Put plainly: Antagonist activity at human alpha10 nAChR expressed in Xenopus laevis oocytes assessed as inhibition of Ach-induced response at -70 mV holding potential measured after 5 mins by two electrode voltage-clamp electrophysiology method. The class given is cell-based, Oocyte. An outline of the steps: as §1
T3 sequence (Q9GZZ6 whole entry): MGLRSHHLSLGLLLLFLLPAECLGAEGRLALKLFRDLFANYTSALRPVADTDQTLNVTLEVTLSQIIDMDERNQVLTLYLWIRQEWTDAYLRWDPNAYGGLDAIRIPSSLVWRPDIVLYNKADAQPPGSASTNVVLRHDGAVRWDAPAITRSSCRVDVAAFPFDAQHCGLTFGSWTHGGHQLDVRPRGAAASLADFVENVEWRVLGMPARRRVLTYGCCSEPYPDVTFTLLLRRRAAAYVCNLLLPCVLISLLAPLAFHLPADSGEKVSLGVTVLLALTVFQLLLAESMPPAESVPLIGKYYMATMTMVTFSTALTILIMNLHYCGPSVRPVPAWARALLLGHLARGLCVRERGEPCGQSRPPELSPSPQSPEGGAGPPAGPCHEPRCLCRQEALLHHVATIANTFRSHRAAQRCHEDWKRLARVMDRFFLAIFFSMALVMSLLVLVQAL

For assay [6], the target named is T1, Neuronal acetylcholine receptor subunit alpha-7. Put plainly: Antagonist activity at human alpha7 nAChR expressed in Xenopus laevis oocytes assessed as inhibition of Ach-induced response by measuring residual activity at 10 uM at -70 mV holding potential measured after 5 mins by two electrode voltage-clamp electrophysiology method relative to control. As to conditions: Oocyte. It is filed as cell-based. The method in brief: (§2)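 Single-point test at 10 μM peptide, applied for 5 min in a static bath to oocytes under TEVC at −70 mV. ACh 100 μM (α7, α9, α9α10) or 3 mM (α10), pulsed every 60 s. The ACh response was normalized to the response after a 5-min bath application of control saline.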

Assay [7] has as its target T2, Neuronal acetylcholine receptor subunit alpha-9. As to the kind of experiment: Antagonist activity at human alpha9 nAChR expressed in Xenopus laevis oocytes assessed as inhibition of Ach-induced response by measuring residual activity at 10 uM at -70 mV holding potential measured after 5 mins by two electrode voltage-clamp electrophysiology method relative to control. The class given is cell-based. The conditions noted are these: Oocyte. An outline of the steps: as §2

Assay [8] deals with T3, Neuronal acetylcholine receptor subunit alpha-10. Put plainly: Antagonist activity at human alpha10 nAChR expressed in Xenopus laevis oocytes assessed as inhibition of Ach-induced response by measuring residual activity at 10 uM at -70 mV holding potential measured after 5 mins by two electrode voltage-clamp electrophysiology method relative to control. As to conditions: Oocyte. The class given is cell-based. An outline of the steps: as §2

Assay [9] concerns the target T4, Neuronal acetylcholine receptor; alpha9/alpha10 (Homo sapiens) (UniProt Q9UGM1+Q9GZZ6). Put plainly: Antagonist activity at human alpha9alpha10 nAChR expressed in Xenopus laevis oocytes assessed as inhibition of Ach-induced response by measuring residual activity at 10 uM at -70 mV holding potential measured after 5 mins by two electrode voltage-clamp electrophysiology method relative to control. The conditions noted are these: Oocyte. It is filed as cell-based. The method in brief: as §2

For assay [10], the species on record is Homo sapiens. As to the kind of experiment: Selectivity index, ratio of IC50 for antagonist activity at human alpha7 nAChR expressed in Xenopus laevis oocytes assessed as inhibition of Ach-induced response to IC50 for antagonist activity at human alpha3beta2 nAChR expressed in Xenopus laevis oocytes assessed as inhibition of Ach-induced response. It is filed as cell-based.

Assay [11] is filed under the species Homo sapiens. As to the kind of experiment: Selectivity index, ratio of IC50 for antagonist activity at human alpha9 nAChR expressed in Xenopus laevis oocytes assessed as inhibition of Ach-induced response to IC50 for antagonist activity at human alpha3beta2 nAChR expressed in Xenopus laevis oocytes assessed as inhibition of Ach-induced response. It is filed as cell-based.

For assay [12], the species on record is Homo sapiens. As to the kind of experiment: Selectivity index, ratio of IC50 for antagonist activity at human alpha10 nAChR expressed in Xenopus laevis oocytes assessed as inhibition of Ach-induced response to IC50 for antagonist activity at human alpha3beta2 nAChR expressed in Xenopus laevis oocytes assessed as inhibition of Ach-induced response. The class given is cell-based.

For assay [13], the species on record is Homo sapiens. As to the kind of experiment: Selectivity index, ratio of IC50 for antagonist activity at human alpha9alpha10 nAChR expressed in Xenopus laevis oocytes assessed as inhibition of Ach-induced response to IC50 for antagonist activity at human alpha3beta2 nAChR expressed in Xenopus laevis oocytes assessed as inhibition of Ach-induced response. The class given is cell-based.

The target in assay [14] is T1, Neuronal acetylcholine receptor subunit alpha-7. As to the kind of experiment: Antagonist activity at human alpha7 nAChR expressed in Xenopus laevis oocytes assessed as inhibition of Ach-induced response assessed as residual activity at 10 uM at -70 mV holding potential preincubated for 5 mins followed by peptide washout and measured after 15 mins by two electrode voltage-clamp electrophysiology method (reference value: 30 +/- 9%). The class given is cell-based. The conditions noted are these: Oocyte. An outline of the steps: (§3)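 Recovery of ACh-evoked responses was then followed during peptide washout for 15 min. Values are given as percent of control responses.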

In assay [15] the target is T4, Neuronal acetylcholine receptor; alpha9/alpha10 (Homo sapiens). As to the kind of experiment: Antagonist activity at human alpha9alpha10 nAChR expressed in Xenopus laevis oocytes assessed as inhibition of Ach-induced response assessed as residual activity at 10 uM at -70 mV holding potential preincubated for 5 mins followed by peptide washout and measured after 15 mins by two electrode voltage-clamp electrophysiology method (reference value: 3 +/- 2%). The class given is cell-based. As to conditions: Oocyte. An outline of the steps:
as §3

Assay [16] addresses T1, Neuronal acetylcholine receptor subunit alpha-7. Put plainly: Antagonist activity at human alpha7 nAChR expressed in Xenopus laevis oocytes assessed as inhibition of Ach-induced response assessed as residual activity at 10 uM at -70 mV holding potential preincubated for 5 mins followed by peptide washout and measured after 15 mins by two electrode voltage-clamp electrophysiology method (reference value: 0.5 +/- 0.2%). It is filed as cell-based. As to conditions: Oocyte. The method in brief:
as §3

For assay [17], the target named is T4, Neuronal acetylcholine receptor; alpha9/alpha10 (Homo sapiens). Put plainly: Antagonist activity at human alpha9alpha10 nAChR expressed in Xenopus laevis oocytes assessed as inhibition of Ach-induced response assessed as residual activity at 10 uM at -70 mV holding potential preincubated for 5 mins followed by peptide washout and measured after 15 mins by two electrode voltage-clamp electrophysiology method (reference value: 0.5%). It is filed as cell-based. As to conditions: Oocyte, filed as antagonist. The method in brief: as §3

Chain of Neuronal acetylcholine receptor; alpha9/alpha10 (Q9UGM1 whole entry): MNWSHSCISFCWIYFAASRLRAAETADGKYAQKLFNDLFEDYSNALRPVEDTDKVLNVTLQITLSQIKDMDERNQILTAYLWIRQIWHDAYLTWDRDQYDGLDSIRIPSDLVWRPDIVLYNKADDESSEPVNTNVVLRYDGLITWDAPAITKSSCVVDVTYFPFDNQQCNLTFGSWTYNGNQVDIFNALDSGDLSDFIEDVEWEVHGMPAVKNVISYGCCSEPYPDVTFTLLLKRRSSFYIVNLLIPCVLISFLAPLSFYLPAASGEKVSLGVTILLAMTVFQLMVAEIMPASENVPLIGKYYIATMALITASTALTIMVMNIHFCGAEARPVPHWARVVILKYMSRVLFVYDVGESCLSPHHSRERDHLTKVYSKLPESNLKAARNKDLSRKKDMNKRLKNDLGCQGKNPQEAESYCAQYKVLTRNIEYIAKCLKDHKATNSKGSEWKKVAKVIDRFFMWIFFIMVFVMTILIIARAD
Chain of Neuronal acetylcholine receptor; alpha9/alpha10 (Q9GZZ6 whole entry): as the sequence (Q9GZZ6 whole entry) above
T2 sequence (Q9UGM1 whole entry, the tested form may be a part): as the sequence (Q9UGM1 whole entry) above

Take `CC[C@H](C)[C@H](NC(=O)[C@H](CCC(=O)O)NC(=O)[C@@H]1CCCN1C(=O)[C@H](Cc1c[nH]cn1)NC(=O)[C@H](CC(=O)O)NC(=O)[C@@H](NC(=O)[C@H](CC(N)=O)NC(=O)[C@H](CS)NC(=O)[C@H](C)NC(=O)[C@@H]1CCCN1C(=O)[C@H](Cc1c[nH]cn1)NC(=O)[C@H](CO)NC(=O)[C@H](CS)NC(=O)[C@H](CS)NC(=O)CN)C(C)C)C(=O)N[C@@H](CS)C(=O)O`: the IC50 in assay [1] is greater than 10000 nM; in [2], greater than 10000 nM; in assay [3] it was 25.4 nM; in assay [4], greater than 10000 nM; in [5], greater than 10000 nM. Further, the Activity in [6] was found to be 81%; in [7] it was 91%; in assay [8], 74%; in [9], 103%. The Ratio IC50 in the assay listed under Homo sapiens [10], in the assay listed under Homo sapiens [11], in the assay filed under Homo sapiens [12] and in the assay filed under Homo sapiens [13] was greater than 400 throughout.

For the compound `C[C@H](NC(=O)[C@H](CCCNC(=N)N)NC(=O)[C@H](CCCNC(=N)N)NC(=O)[C@H](Cc1c[nH]cn1)NC(=O)[C@H](CO)NC(=O)[C@H](CCCCN)NC(=O)[C@H](CS)NC(=O)[C@H](C)NC(=O)[C@@H]1CCCN1C(=O)[C@H](Cc1c[nH]cn1)NC(=O)[C@H](CO)NC(=O)[C@H](CS)NC(=O)[C@H](CS)NC(=O)CN)C(=O)N[C@@H](CCCNC(=N)N)C(=O)N[C@@H](CS)C(=O)O` (H-GCCSHPACKSHRRARC-OH), the 50% inhibitory concentration (IC50) amounted to 1890 nM in [1] and 133 nM in assay [2]. The Activity in assay [6] (filed as antagonist) is 13%; in assay [9] (filed as antagonist), 0.7%.

`C[C@H](NC(=O)[C@H](CCCNC(=N)N)NC(=O)[C@H](CCCNC(=N)N)NC(=O)[C@H](Cc1c[nH]cn1)NC(=O)[C@H](CO)NC(=O)[C@H](CS)NC(=O)[C@H](C)NC(=O)[C@@H]1CCCN1C(=O)[C@H](Cc1c[nH]cn1)NC(=O)[C@H](CO)NC(=O)[C@H](CS)NC(=O)[C@H](CS)NC(=O)CN)C(=O)N[C@@H](CCCNC(=N)N)C(=O)N[C@@H](CO)C(=O)N[C@@H](CS)C(=O)O` (H-GCCSHPACSHRRARSC-OH): the results for the IC50 in assay [1] and in assay [2] were 10100 nM and 1290 nM, respectively. Further, the Activity in [6] (filed as antagonist) amounted to 46%; in assay [9] (filed as antagonist) it was 6%.

Take `C[C@H](NC(=O)[C@H](CCCNC(=N)N)NC(=O)[C@H](CCCNC(=N)N)NC(=O)[C@@H]1CCCN1C(=O)[C@H](CO)NC(=O)[C@H](CS)NC(=O)[C@H](C)NC(=O)[C@@H]1CCCN1C(=O)[C@H](Cc1c[nH]cn1)NC(=O)[C@H](CO)NC(=O)[C@H](CS)NC(=O)[C@H](CS)NC(=O)CN)C(=O)N[C@@H](CCCNC(=N)N)C(=O)N[C@@H](CO)C(=O)N[C@@H](CS)C(=O)O` (H-GCCSHPACSPRRARSC-OH): the IC50 in assay [1] came to 2120 nM; in [2] it was 1120 nM. The Activity in assay [6] (filed as antagonist) was 16%; in assay [9] (filed as antagonist), 10%; in [14] it was 97%; in assay [15], 99%.

Take `C[C@H](NC(=O)[C@H](CCCNC(=N)N)NC(=O)[C@H](CO)NC(=O)[C@@H]1CCCN1C(=O)[C@H](CO)NC(=O)[C@H](CS)NC(=O)[C@H](C)NC(=O)[C@@H]1CCCN1C(=O)[C@H](Cc1c[nH]cn1)NC(=O)[C@H](CO)NC(=O)[C@H](CS)NC(=O)[C@H](CS)NC(=O)CN)C(=O)N[C@@H](CO)C(=O)N[C@@H](CO)C(=O)N[C@@H](CS)C(=O)O` (H-GCCSHPACSPSRASSC-OH): in [1], the IC50 was greater than 10000 nM.

Take `C[C@H](NC(=O)[C@H](CCCNC(=N)N)NC(=O)[C@H](CCCNC(=N)N)NC(=O)[C@H](CCCNC(=N)N)NC(=O)[C@H](CO)NC(=O)[C@H](CS)NC(=O)[C@H](C)NC(=O)[C@@H]1CCCN1C(=O)[C@H](Cc1c[nH]cn1)NC(=O)[C@H](CO)NC(=O)[C@H](CS)NC(=O)[C@H](CS)NC(=O)CN)C(=O)N[C@@H](CCCNC(=N)N)C(=O)N[C@@H](CO)C(=O)N[C@@H](CS)C(=O)O` (H-GCCSHPACSRRRARSC-OH): the results for the IC50 in assay [1] and in assay [2] were 177 nM and 98.1 nM, respectively. The Activity turned out to be 1.4% in assay [6] (filed as antagonist), 1% in assay [9] (filed as antagonist), 99% in [16] and 21% in assay [17].

Take `C[C@H](NC(=O)[C@H](CCCNC(=N)N)NC(=O)[C@H](CO)NC(=O)[C@H](CCCNC(=N)N)NC(=O)[C@H](CO)NC(=O)[C@H](CS)NC(=O)[C@H](C)NC(=O)[C@@H]1CCCN1C(=O)[C@H](Cc1c[nH]cn1)NC(=O)[C@H](CO)NC(=O)[C@H](CS)NC(=O)[C@H](CS)NC(=O)CN)C(=O)N[C@@H](CO)C(=O)N[C@@H](CO)C(=O)N[C@@H](CS)C(=O)O` (H-GCCSHPACSRSRASSC-OH): the results for the IC50 in assay [1] and in assay [2] were 5400 nM and greater than 10000 nM, respectively.

Usually IC50 stands for the concentration at which inhibition is half-maximal.
